Laboratory results taken from publication PMC7086808 (Archives of Virology, 2009).

How the values were obtained:
[1] = test system: animals; conditions: cited from earlier work
[2] = Storage stability of compound preparations; type: physicochemical; conditions: DMSO/test medium preparations; freezing and short-term storage (1 month at 4°C)
[3] = test system: mice; conditions: single-dose oral administration; cited from earlier work
[4] = test system: CVB5 RNA; assay: Semi-quantitative detection of viral RNA by RT-PCR; type: cell-based, Coxsackie virus B5; conditions: cells treated after infection with 0.3-40 μg/ml
[5] = cited from earlier work
[6] = test system: Coxsackie virus B5 (CVB5); assay: MTT/CPE antiviral assay, compound treatment after virus infection; type: cell-based; conditions: for IC50: Enterovirus B
In short: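 Confluent HEp-2 monolayers infected with CVB5 at 100 TCID50/0.1 ml for 1 h, washed with PBS, then overlaid with twofold serial dilutions in 2% serum test medium, dosed daily. CPE scored by light microscopy and quantified by MTT (OD 540/690 nm). IC50 derived, TI = CC50/IC50; mean ± SD from three independent experiments.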

[7] = test system: guinea pigs; conditions: single-dose oral administration; cited from earlier work
[8] = test system: Coxsackie virus B5 (CVB5); assay: Coxsackie virus B5 infection in mice; type: in vivo, BALB/c mice; conditions: for mean virus yield of hearts: plaque assay
[9] = test system: rats; conditions: single-dose oral administration; cited from earlier work
[10] = MTT cytotoxicity assay; type: cell-based; conditions: human, HEp-2 cells (uninfected)
In short: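 HEp-2 cells seeded at 2 × 10⁴/well and grown to subconfluence, then given serial twofold dilutions in test medium with 2% serum; four uninfected wells per dilution; compound re-added daily; controls had 0.05% DMSO. Read-out: MTT (5 mg/ml in PBS, 4 h), formazan dissolved in DMSO, OD at 540/690 nm. Expressed as % of untreated; CC50 derived; dilutions in triplicate.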

[11] = test system: Coxsackie virus B5 (CVB5); assay: Virucidal assay; type: cell-based; conditions: Enterovirus B, B5|CVB5, HEp-2, 1 h
In short: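 CVB5 suspension mixed with twofold serial dilutions (0.5 to 20 μg/ml) for 1 h at 37°C, then added to confluent HEp-2 cells for 1 h. Inoculum removed, cells rinsed with PBS and incubated in test medium. CPE scored by microscopy and MTT; IC50 derived as mean ± SD of three independent experiments.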

[12] = test system: Coxsackie virus B5 (CVB5); assay: MTT/CPE antiviral assay, compound treatment before virus infection; type: cell-based
In short: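 HEp-2 cells pretreated with twofold serial dilutions in MEM for 24 h at 37°C, 5% CO2. Compound then removed and cells washed twice with PBS before challenge with 100 TCID50/0.1 ml CVB5 for 1 h. After two more washes, cells kept in test medium until CPE appeared; scored microscopically and by MTT. IC50 and TI (CC50/IC50); mean ± SD of three experiments.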

In the case of `CCOC(=O)c1c(CSc2ccccc2)n(C)c2cc(Br)c(O)c(CN(C)C)c12.Cl.O` [Arbidol, ethyl-6-bromo-4-[(dimethylamino)-methyl]-5-hydroxy-1-methyl-2-[(phenylthio)methyl]-indole-3-carboxylate hydrochloride monohydrate], the “pathologic changes on long-term intake” value ([1]; animals, clinical, hematological, biochemical, pathological data) is listed as “did not show pathologic changes”, the “mutagenic or teratogenic activity” value ([1]; at therapeutic doses) is listed as “no mutagenic or teratogenic activity” and the “efficacy of preparations upon storage” value [2] is listed as “did not appear to change”. For the same compound, the “LD50 (50% lethal dose)” value [3] was 687 mg/kg, the “ratio of CVB5 RNA to β-actin (RT-PCR)” value [4] was “decreased with increasing dose” and the “half-life in cultured cells” value [5] was “about 18 h”. The IC50 ([6]; B5|CVB5, HEp-2) was 6.62 ± 1.1 µg/mL, the IC50 ([6]; B5|CVB5, read-out: 50% inhibitory concentration (IC50), CPE of CVB5) was 2.66 to 6.62 µg/mL and the “TI (CC50/IC50)” value ([6]; drug added after infection, HEp-2 cells) was 12.45. The “LD50 (50% lethal dose)” value [7] was 4,000 mg/kg, the “lung index vs viral control group” value ([8]; 25 mg/kg body weight/day p.o.) was “significantly lower” and the “mean virus yield of hearts” value ([8]; 25 mg/kg body weight/day p.o. for 6 days) was 10^3 viral plaques/heart. For the same compound, the “survival by day 30” value ([8]; 25 mg/kg body weight/day p.o., eight mice per group) was “half of them had survived”, the “clinical observations during the 30-day period” value ([8]; 50 mg/kg body weight/day p.o.) was “did not show abnormalities” and the “lung index vs normal group” value ([8]; 50 mg/kg body weight/day p.o.) was “no significant difference”. For the same compound, the “lung index vs viral control group” value ([8]; 50 mg/kg body weight/day p.o.) was “significantly lower”, the “mean virus yield of hearts” value ([8]; 50 mg/kg body weight/day p.o. for 6 days) was 10^2 viral plaques/heart and the survival rate ([8]; 50 mg/kg body weight/day p.o. once a day for 6 days) was “significantly enhanced”. The body weight ([8]; 50 mg/kg body weight/day p.o., 30-day period) was “slight weight loss”, the “LD50 (50% lethal dose)” value [9] was 3,000 mg/kg and the CC50 [10] was 82.1 µg/mL. The IC50 [11] was 2.66 ± 0.4 µg/mL, the IC50 ([12]; Enterovirus B, B5|CVB5, HEp-2) was 30.3 ± 1.6 µg/mL and the “TI (CC50/IC50)” value ([12]; drug added before infection, HEp-2 cells) was 2.7.
